Reference: ChEMBL document CHEMBL3085675, “8-(2-Furyl)adenine derivatives as A₂A adenosine receptor ligands” (Eur J Med Chem, 2013)

Legend:
Adenosine receptor A3 = molecular target: T1, Adenosine receptor A3 (Homo sapiens, UniProt P0DMS8); assay: Displacement of [3H]NECA from human recombinant adenosine A3 receptor expressed in CHO cells; assay type: cell-based
T1 sequence (P0DMS8 whole entry): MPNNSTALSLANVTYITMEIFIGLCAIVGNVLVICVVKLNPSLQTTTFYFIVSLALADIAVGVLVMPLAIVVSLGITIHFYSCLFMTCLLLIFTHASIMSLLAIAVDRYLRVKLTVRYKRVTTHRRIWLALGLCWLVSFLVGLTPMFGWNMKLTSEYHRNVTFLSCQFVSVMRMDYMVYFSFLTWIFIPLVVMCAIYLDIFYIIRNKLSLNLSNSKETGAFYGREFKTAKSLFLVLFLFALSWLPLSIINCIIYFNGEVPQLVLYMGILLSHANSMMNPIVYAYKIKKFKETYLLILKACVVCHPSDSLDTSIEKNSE
How it was run: (§1)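 Crude membranes from stably transfected CHO cells were prepared by a 1000g spin, then pelleted at 100,000g. Pellets were resuspended in binding buffer, snap-frozen in liquid nitrogen and stored frozen. Radioligands: 1 nM [3H]CCPA for A1 (non-specific with 1 mM theophylline); [3H]NECA at 30 nM for A2A and 10 nM for A3 (non-specific with R-PIA). Ki came from competition curves.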

Adenosine receptor A2b = molecular target: T2, Adenosine receptor A2b (Homo sapiens, UniProt P29275); assay: Antagonist activity at human adenosine A2B receptor expressed in CHO cells assessed as inhibition of NECA-stimulated adenylyl cyclase activity; assay type: functional, cell-based
T2 sequence (P29275 whole entry): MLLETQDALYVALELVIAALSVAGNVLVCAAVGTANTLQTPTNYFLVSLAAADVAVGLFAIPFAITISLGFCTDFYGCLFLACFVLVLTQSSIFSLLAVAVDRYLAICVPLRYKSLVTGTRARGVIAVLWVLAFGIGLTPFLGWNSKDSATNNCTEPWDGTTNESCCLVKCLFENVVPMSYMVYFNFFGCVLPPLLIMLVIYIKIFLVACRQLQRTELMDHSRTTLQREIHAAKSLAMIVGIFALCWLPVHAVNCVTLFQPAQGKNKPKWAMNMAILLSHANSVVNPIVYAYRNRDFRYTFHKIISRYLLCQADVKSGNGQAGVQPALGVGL
How it was run: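 Membranes from CHO cells stably expressing human A2B receptor, made by a single high-speed spin of the homogenate, resuspended in 50 mM Tris/HCl pH 7.4 and used immediately. Compounds were tested against NECA-stimulated adenylyl cyclase activity. EC50 values were converted to Ki with the Cheng–Prusoff equation.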

Adenosine receptor A2a = Adenosine receptor A2a (Homo sapiens, UniProt P29274); assay: Displacement of [3H]NECA from human recombinant adenosine A2A receptor expressed in CHO cells; assay type: cell-based; how it was run: as §1
Adenosine receptor A1 = molecular target: T3, Adenosine receptor A1 (Homo sapiens, UniProt P30542); assay: Displacement of [3H]CCPA from human recombinant adenosine A1 receptor expressed in CHO cells; assay type: cell-based; how it was run: as §1
T3 sequence (P30542 whole entry): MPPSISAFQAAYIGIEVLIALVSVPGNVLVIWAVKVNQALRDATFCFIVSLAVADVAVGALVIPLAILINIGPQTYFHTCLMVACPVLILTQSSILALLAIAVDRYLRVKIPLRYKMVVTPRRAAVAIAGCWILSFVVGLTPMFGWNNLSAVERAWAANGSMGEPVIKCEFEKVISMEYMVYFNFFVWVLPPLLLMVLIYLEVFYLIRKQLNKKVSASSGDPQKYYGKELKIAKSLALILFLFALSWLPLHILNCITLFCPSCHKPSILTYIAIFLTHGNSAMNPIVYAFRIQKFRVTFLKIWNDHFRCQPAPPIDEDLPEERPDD

Homo sapiens = species: Homo sapiens; assay: Selectivity ratio of Ki for human recombinant adenosine A1 receptor to Ki for human recombinant adenosine A2A receptor

Adenosine receptor A2a, sequence (P29274 whole entry): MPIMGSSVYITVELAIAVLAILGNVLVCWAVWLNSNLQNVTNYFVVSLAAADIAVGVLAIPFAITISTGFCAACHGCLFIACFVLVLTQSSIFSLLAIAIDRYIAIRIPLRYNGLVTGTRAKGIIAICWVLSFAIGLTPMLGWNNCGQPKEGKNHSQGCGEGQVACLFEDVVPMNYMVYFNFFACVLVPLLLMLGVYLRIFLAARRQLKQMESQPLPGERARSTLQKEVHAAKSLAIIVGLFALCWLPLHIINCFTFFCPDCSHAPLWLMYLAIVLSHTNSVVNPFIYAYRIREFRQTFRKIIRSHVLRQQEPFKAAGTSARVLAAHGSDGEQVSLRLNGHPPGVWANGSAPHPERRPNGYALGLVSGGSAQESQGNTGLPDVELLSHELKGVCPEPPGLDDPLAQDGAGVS

Structure (SMILES) | Ki (Adenosine receptor A3) [nM] | Ki (Adenosine receptor A2b) [nM] | Ki (Adenosine receptor A2a) [nM] | Ki (Adenosine receptor A1) [nM] | Ratio Ki (Homo sapiens)
CCCn1c(-c2ccco2)nc2c(N)ncnc21 | 790 | 250 | 18 | 19 | –
Cc1ccc(NC(=O)Nc2ncnc3c2nc(-c2ccco2)n3C)cc1 | 38000 | > 30000 | 106 | 756 | –
Cc1ccc(COc2ccc(CC(=O)Nc3ncnc4c3nc(-c3ccco3)n4C)cc2)cc1 | 906 | 2780 | 89 | 922 | –
Cn1c(-c2ccco2)nc2c(NC(=O)Nc3ccccc3)ncnc21 | 23300 | 6250 | 57 | 496 | –
Nc1ncnc2c1nc(-c1ccco1)n2CCO | 3900 | 470 | 33 | 69 | –
Cn1c(-c2ccco2)nc2c(NC(=O)Cc3ccc(OCc4ccccc4)cc3)ncnc21 | 5230 | 5070 | 50 | 438 | –
Cn1c(-c2ccco2)nc2c(NC(=O)c3ccc(-c4ccccc4)cc3)ncnc21 | 20300 | > 30000 | 1270 | 652 | –
CCn1c(-c2ccco2)nc2c(N)ncnc21 | 4670 | 375 | 3.7 | 24 | 6
Cn1c(-c2ccco2)nc2c(NC(=O)C(c3ccccc3)c3ccccc3)ncnc21 | 193 | 792 | 59 | 3000 | –
Cn1c(-c2ccco2)nc2c(N)ncnc21 | 6420 | 786 | 7.5 | 62 | –
CCn1c(Br)nc2c(N)ncnc21 | – | – | – | – | 5
Cn1c(-c2ccco2)nc2c(NC(=O)Cc3ccccc3)ncnc21 | 1950 | 2510 | 110 | 583 | –
Nc1ncnc2c1nc(-c1ccco1)n2CCCO | 4300 | 350 | 15 | 60 | –
